This is a sample that favours compounds with a hit; in the whole collection about 1.6% have one here.
C8 TRAIL sens – caspase-8 TRAIL sensitization; NB7+C8 cells + TRAIL, ATPlite viability luminescence; inhibition (viability loss, TRAIL sensitization), % at 10 µM; 360,000 tested, 1% active; AID 624354;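 active = compounds causing at least 50% loss of cell viability in the single-dose screen, relative to plate controls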
FLuc stim CS – firefly luciferase counter-screen for stimulation assays; P08659; ATPlite luciferase biochemical, luminescence, 10 min; 0 = ATP-free wells, 1 = DMSO control; activation factor at 10 µM; 200,000 tested, under 10 active; AID 1027;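 active = luciferase activation factor, scaled between plate controls, of at least 2 with compound at 10 µM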
Target sequence (P08659 whole entry, looked up): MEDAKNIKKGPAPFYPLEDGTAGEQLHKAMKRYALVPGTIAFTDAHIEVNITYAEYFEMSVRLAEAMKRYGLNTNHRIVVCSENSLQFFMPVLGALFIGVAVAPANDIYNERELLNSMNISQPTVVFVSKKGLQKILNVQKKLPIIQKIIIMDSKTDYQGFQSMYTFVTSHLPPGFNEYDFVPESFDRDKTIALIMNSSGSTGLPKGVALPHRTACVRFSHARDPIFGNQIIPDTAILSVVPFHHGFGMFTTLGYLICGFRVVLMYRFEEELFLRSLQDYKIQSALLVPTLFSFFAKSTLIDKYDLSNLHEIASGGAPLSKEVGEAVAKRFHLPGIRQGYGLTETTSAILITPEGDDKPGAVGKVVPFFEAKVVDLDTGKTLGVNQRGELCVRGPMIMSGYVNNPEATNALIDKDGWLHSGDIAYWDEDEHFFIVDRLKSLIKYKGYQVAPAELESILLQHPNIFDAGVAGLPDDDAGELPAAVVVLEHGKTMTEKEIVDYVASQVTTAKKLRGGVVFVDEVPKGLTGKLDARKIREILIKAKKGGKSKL
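System: luciferase plus luciferin reagent, cell-free; medium: PBS as buffer for the ATP substrate; dosing: test compounds dosed from 2 mM stocks in 100% DMSO; timing: 10 min post-reagent at room temperature; measured by: luminescence measurement of luciferase light output; evaluation: luciferase activation, seen as luminescence increase over controls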
FLuc inh counter – counter-screen for luciferase assay inhibitors: firefly luciferase inhibition. 200,000 tested, 1.5% active. inhibition, % at 10 µM. ATPLite firefly luciferase biochemical luminescence, 10 min;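 active = inhibition above about 50% when tested at 10 µM, limit read from the data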
PPC-1+TRAIL kill – compounds killing PPC-1 cancer cells with TRAIL present (potentiator screen, no TRAIL-free arm) | PPC-1 cells + TRAIL, ATPLite viability luminescence | cell killing (% activity), % at 4 µM or 5 µM | 220,000 tested, 0.41% active | AID 1443;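 active = cell killing above 50% in the first pass at 4 µM, then a duplicate retest at 5 µM averaging 50% or more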;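 note: plate controls were cells with TRAIL plus DMSO for no effect and medium-only wells lacking cells for full effect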
Platelet DG rel – modulates dense granule release in human platelets; human platelet-rich plasma, SFLLRN dense granule ATP release, luminescence; inhibition, %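 (compounds screened at 7.5 µM in platelet-rich plasma)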; 300,000 tested, 0.22% active;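 active = mean replicate score, as percent of positive control, at or above 50; inconclusive = mean below 50 but at least one replicate at or above 50; inactive = mean and every replicate below 50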
PPC1 cytotox – PPC-1 cell cytotoxicity. PPC-1 viability, ATPlite luminescence, overnight. 1,200 tested, 50% active. cytotoxicity, % at 5 µM. shares compounds with PPC-1+TRAIL kill. AID 1447;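 active = reconfirmed compounds whose average cytotoxicity reaches 50% or more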;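 note: 0% = DMSO-treated cells and 100% = wells holding medium but no cells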
* = called active by the depositor; ? = inconclusive; . = no result shown.

SMILES	C8 TRAIL sens	FLuc stim CS	FLuc inh counter	PPC-1+TRAIL kill	Platelet DG rel	PPC1 cytotox
O=C(CCl)Nc1cc(SCC(O)CO)cc([N+](=O)[O-])c1 (stereo not drawn)	2	1	1	48	4	50*
N#Cc1nc(-c2ccco2)oc1N1CCC(C(N)=O)CC1	-6	1	-4	-4	5	-2
O=C(Nc1ccncc1)c1cc(C2CCCCN2C(=O)CCc2ccccc2)on1 (stereo not drawn)	2	.	.	.	.	.
COc1ccc(N/C=C\C(=O)c2ccc3c(c2)OCO3)cc1	69*	0.1	89*	68*	15	59*
Cc1cc(=O)[nH]c(N/N=C/c2ccc(O)c(O)c2)n1	-13	.	.	.	-5	.
CC(=O)c1ccc(N2CCN(C(=O)CNC(=O)c3ccc(Br)o3)CC2)cc1	-9	.	.	.	.	.
COc1cncc(C#Cc2ccccn2)c1	5	.	.	.	.	.
CCc1ccc2oc(-c3cccc(N)c3)nc2c1	82*	0.1	86*	47	6	48
CC1(C(=O)Nc2ccc3[nH]ncc3c2)CCN1C(=O)C/C=C/c1ccccc1 (stereo not drawn)	-22	.	.	.	.	.
O=C(Nc1nc2ccc(Br)cc2s1)c1ccco1	35	.	.	.	0	.
CC(NC(=O)c1ccccc1Cl)C1COc2ccccc2O1 (stereo not drawn)	-7	1	2	0	-3	0
COc1ccc(-c2ccc(SCC(=O)Nc3nnc(C)s3)nn2)cc1	55*	0.4	64*	50*	21	50*
Cc1cc2nc(-c3ccccc3)c(Cc3ccccc3)n2c(C)c1Br	9	.	.	.	.	.
NC(=O)c1ccccc1NC(=O)c1ccc2c(c1)OCO2	32	.	.	.	20	.
O=C(CC1C[C@H](C(=O)N2CCCCC2)[C@@]2(CCc3ccccc3)c3[nH]c4ccccc4c3CCN2C1=O)NCCC1=CCCCC1 (stereo partly drawn)	4	.	.	.	.	.
O=C(Nc1ccc2[nH]ccc2c1)c1ccccc1	84*	.	.	81*	18	73*
COCCNC(=O)C1(C)CCCN(C(=O)c2ccc(N(C)C)cc2)C1 (stereo not drawn)	-7	.	.	.	.	.
Cn1c(NCCN2CCCC2)nc2cc(-c3cccc(C(F)(F)F)c3)sc2c1=O	-8	.	.	.	.	.
Cc1ccc(-c2nc(-c3ccccc3)no2)c(Cl)c1	87*	0.1	95*	81*	19	77*
CC(=O)Nc1ccc(N/C=C/C(=O)c2ccco2)cc1	5	0.6	37	13	20	.
CC1=CC(=C2C(=O)c3ccccc3C2=O)C=C(C)N1C	14	0.8	18	11	32	.
CC(C)Sc1nc2sc(-c3ccccc3)cc2c(=O)n1N	2	1.1	-5	37	.	.
COc1cc(/C=C/c2nc3ccccc3s2)cc(OC)c1O	-8	0.9	9	12	-17	.
O=C(N/N=C/c1ccc2nccnc2c1)c1ccccc1O	.	.	.	63*	1	63*
Cc1cccc(/C=N/Nc2ccc3ccccc3n2)c1	85*	0.1	91*	71*	0	72*
SMILES	C8 TRAIL sens	FLuc stim CS	FLuc inh counter	PPC-1+TRAIL kill	Platelet DG rel	PPC1 cytotox
CSc1ncccc1C(=O)N1CCC1(C)C(=O)NC(C)C (stereo not drawn)	-17	.	.	.	.	.
Cc1[nH]n(-c2ccccc2)c(=O)c1C(C[N+](=O)[O-])c1ccc(Br)cc1 (stereo not drawn)	4	1.1	-7	6	7	0
CCc1ccn2cc(-c3ccc4c(c3)OCO4)nc2c1	92*	.	.	92*	50*	91*
Cc1cccc(-n2ncc3c(N4CCOCC4)ncnc32)c1	84*	0.1	94*	79*	8	78*
Cc1ccc(CN2CCN(CC3CC4C=CC3C4)CC2)cc1 (stereo not drawn)	-10	1	-5	0	-4	7
O=C(C1Cc2ccccc2CN1S(=O)(=O)c1ccc(F)cc1)N1CCCCC1 (stereo not drawn)	-4	1.1	-6	15	-2	2
CCOC(=O)c1sc(NC(C)=O)cc1C	-6	1	-2	-20	8	.
O=C(Nc1ccc(N2CCCCC2)cc1)c1ccccc1	74*	0.1	88*	66*	28	61*
N/C(=N\OC(=O)c1ccc(Cl)c(Cl)c1)c1ccccn1	66*	0.5	46	7	12	18
O=C(Nc1nc2ccccc2[nH]1)c1cccc(Br)c1	34	.	.	.	-6	.
CN(C)c1ccc(/C=C/c2ccc3ccccc3n2)cc1	89*	.	.	92*	97*	92*
NC(Cc1ccccc1)c1csc(NC(=O)c2cccc(OC(F)(F)F)c2)n1 (stereo not drawn)	22	.	.	.	.	.
CCOC(=O)c1nn(-c2ccc3c(c2)OCCO3)cc1O	54*	0.2	84*	48	12	49
CCC(=O)N1CCc2cc(S(=O)(=O)N3CCc4ccccc43)ccc21	12	1	-2	-3	1	-3
COc1ccc(CN2C[C@@H](CO)O[C@@H](n3cnc4c(NCc5ccco5)ncnc43)C2)cc1	-2	.	.	.	.	.
CC(=O)c1nn(-c2cccc(Br)c2)cc1C(=O)c1ccccc1	-2	1.1	-6	2	13	4
Cc1ccc(-c2nc3cc(NC(=O)C(C)C)ccc3o2)cc1	46	0.6	42	36	-9	.
Cc1ccc(C(=O)Nc2ccc3nccnc3c2)cc1	76*	0.1	89*	74*	9	74*
COc1ccc(-c2nc(-c3cccnc3)no2)cc1OC	-12	.	.	9	-6	.
O=C(Nc1ccc2c(c1)OCCO2)Nc1ccc2c(c1)OCO2	83*	0.1	93*	73*	10	73*
Cc1ccc(N2C(=O)Nc3ccccc3C2(O)C(=O)N2CCN(c3ccccn3)CC2)cc1C (stereo not drawn)	18	0.9	10	11	6	5
CCN(CC)C(=O)c1cccc(-c2csc(C(O)c3ccc(F)c(F)c3)n2)c1 (stereo not drawn)	15	.	.	.	.	.
Cc1cccc(NS(=O)(=O)c2ccc(C)c(C(=O)OCC(=O)Nc3cc(C)on3)c2)c1	14	1	4	7	8	7
CCOC(=O)c1ccccc1NC(=O)CSc1ccc(-c2cccnc2)nn1	-1	1	2	-1	.	-6
Cc1ccccc1OCc1nnc(SCC(=O)Nc2ccc3nc(SCC(=O)NC(C)(C)C)sc3c2)n1C	18	1	-3	-15	1	-13
Cc1ccc(/C=N/NC(=O)c2ccncc2)s1	-13	.	.	4	7	.
CCOc1ccc(-c2ccc(SCC(=O)Nc3nnc(CC)s3)nn2)cc1	67*	0.3	65*	70*	.	68*
CCOC(=O)c1ccc(S(=O)(=O)N2CCC(C(=O)NCC3COc4ccccc4O3)CC2)cc1 (stereo not drawn)	7	.	.	.	.	.
O=C(Nc1ccc2c(c1)OCCO2)c1ccc2nccnc2c1	68*	0.2	80*	50	16	49
